Legend:
[1] = target: Aldo-keto reductase family 1 member B1 (Rattus norvegicus, UniProt P07943); assay: Inhibition of Sprague-Dawley rat lense aldose reductase using DL-glyceraldehyde as substrate by spectrofluorometric analysis
Method in brief: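 Crude enzyme from lenses of 8-week-old Sprague–Dawley rats (100–150 g), homogenized in 135 mM Na,K-phosphate pH 7.0 with 0.5 mM PMSF and 10 mM 2-mercaptoethanol; 100000g supernatant used. Reaction in 135 mM phosphate pH 7.0, 100 mM Li2SO4, 0.03 mM NADPH, 1 mM DL-glyceraldehyde at 37 °C, NADPH-started, HCl-stopped. NADP converted with NaOH/imidazole at 60 °C 10 min; fluorescence ex 360/em 460 nm. IC50 from log-concentration regression of remaining activity; 100 μM cutoff.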

Danio rerio [2] = organism: Danio rerio; assay: Toxicity in zebrafish embryo up to 20 uM; assay type: organism-based; conditions: in vivo
Danio rerio [3] = organism: Danio rerio; assay: Reduction of high glucose-induced dilation of hyaloid-retinal vessels in flk:EGFP transgenic zebrafish embryo at 20 uM treated for day 3 to 6 postfertilization measured on day 6 by stereomicroscopic analysis relative to control; assay type: functional; set-up: scale not given: the % may be the effect or the level left
Method in brief: (§1)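 flk:EGFP embryos, five per well at 3 dpf in egg water with 130 mM glucose, exposed to compound 3–6 dpf. Fixed in 4% paraformaldehyde at 6 dpf, lenses with vessels isolated by 3% trypsin (0.2 M Tris-HCl pH 7.8) 80 min at 37 °C. Hyaloid vessel diameter near the optic disc measured three times per lens, 10 larvae per group, triplicate; mean ± SEM, ANOVA/Dunnett versus high-glucose group.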

Danio rerio [4] = organism: Danio rerio; assay: Reduction of high glucose-induced dilation of hyaloid-retinal vessel in flk:EGFP transgenic zebrafish embryo at 10 uM treated for day 3 to 6 postfertilization measured on day 6 by stereomicroscopic analysis relative to control; assay type: functional; set-up: scale not given: the % may be the effect or the level left; method in brief: as §1

Structure (SMILES)	IC50 [1] [µM]	Activity (Danio rerio [2])	Activity (Danio rerio [3]) [%]	Activity (Danio rerio [4]) [%]
COc1cc([C@H]2O[C@H](c3cc(OC)c(O)c(OC)c3)[C@@H](CO)[C@@H]2CO)cc(OC)c1O [HUAZHONGILEXIN]	> 100	–	–	–
COc1cc(O[C@@H]2O[C@H](CO)[C@@H](O)[C@H](O)[C@H]2O)cc(-c2ccc(O)c(O)c2)c1	5.6	Non-toxic	–	–
COc1cc(O)cc(-c2ccc(O)c(O)c2)c1	13.8	Non-toxic	99	95
O=C(O)CC1(CC(=O)O)CCCC1	28.7	–	–	–
COc1cc([C@H]2O[C@H](c3cc(OC)c(O)c(OC)c3)[C@@H](CO[C@@H]3O[C@@H](C)[C@H](O)[C@@H](O)[C@H]3O)[C@@H]2CO)cc(OC)c1O	> 100	–	–	–
COc1cc(OC)cc(-c2ccc(O)c(O[C@@H]3O[C@H](CO)[C@@H](O)[C@H](O)[C@H]3O)c2)c1	3.8	Non-toxic	–	–
